Here are results for four molecules from ChEMBL document CHEMBL4145646, “Macrophilones from the Marine Hydroid Macrorhynchia philippina Can Inhibit ERK Cascade Signaling” (J Nat Prod, 2018).

Experiment [1] concerns COLO 205. The experiment can be described thus: Growth inhibition of human COLO205 cells harboring B-Raf V600E mutant after 48 hrs by sulforhodamine B assay. It counts as functional, cell-based. The procedure, abridged: (§1)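 Tested in the NCI-60 human tumor cell line screen as DMSO solutions. Results analyzed with CellMiner bioinformatics tools.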
For orientation: In SRB staining, fixed cells bind dye roughly in proportion to their protein.

Another experiment has as its system Malme-3M. The experiment can be described thus: Growth inhibition of human MALME-3M cells harboring B-Raf V600E mutant after 48 hrs by sulforhodamine B assay. It counts as functional, cell-based. Summed up: as §1
The test system of the next experiment is SK-MEL-5. The experiment can be described thus: Growth inhibition of human SK-MEL-5 cells harboring B-Raf V600E mutant after 48 hrs by sulforhodamine B assay. In kind it is functional, cell-based. Summed up: as §1
A further experiment deals with MDA-MB-435. The experiment can be described thus: Growth inhibition of human MDA-MB-435 cells harboring B-Raf V600E mutant after 48 hrs by sulforhodamine B assay. It counts as functional, cell-based. The procedure, abridged: as §1
Experiment [2] addresses Serine/threonine-protein kinase B-raf (Homo sapiens) (UniProt P15056). The experiment is described as follows: Inhibition of B-Raf (unknown origin) at 10 uM using inactive MEK as substrate pretreated for 20 mins followed by substrate addition and measured after 30 mins in presence of [gamma32P]ATP by autoradiography.
The target of experiment [3] is RAF proto-oncogene serine/threonine-protein kinase (Homo sapiens) (UniProt P04049). The experiment can be described thus: Inhibition of C-Raf (unknown origin) at 10 uM using inactive MEK as substrate pretreated for 20 mins followed by substrate addition and measured after 30 mins in presence of [gamma32P]ATP by autoradiography.
Sequence of RAF proto-oncogene serine/threonine-protein kinase (Homo sapiens) (P04049 whole entry): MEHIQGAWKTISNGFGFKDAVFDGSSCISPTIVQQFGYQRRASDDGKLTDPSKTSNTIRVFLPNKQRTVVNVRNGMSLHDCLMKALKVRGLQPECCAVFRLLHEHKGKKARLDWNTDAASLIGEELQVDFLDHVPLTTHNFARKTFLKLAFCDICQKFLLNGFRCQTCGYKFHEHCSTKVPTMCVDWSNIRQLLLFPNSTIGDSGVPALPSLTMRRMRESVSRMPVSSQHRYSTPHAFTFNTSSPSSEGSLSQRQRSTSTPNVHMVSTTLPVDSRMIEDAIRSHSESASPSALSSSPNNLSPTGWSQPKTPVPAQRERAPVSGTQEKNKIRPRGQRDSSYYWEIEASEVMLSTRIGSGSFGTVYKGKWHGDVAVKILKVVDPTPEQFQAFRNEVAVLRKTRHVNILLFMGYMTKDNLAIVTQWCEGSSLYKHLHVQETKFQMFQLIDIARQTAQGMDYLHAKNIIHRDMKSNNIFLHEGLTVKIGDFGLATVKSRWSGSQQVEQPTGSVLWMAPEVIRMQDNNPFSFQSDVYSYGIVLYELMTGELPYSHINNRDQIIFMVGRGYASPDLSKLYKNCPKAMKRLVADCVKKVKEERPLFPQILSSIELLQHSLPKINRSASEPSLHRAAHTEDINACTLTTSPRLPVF
Experiment [4] has as its target Dual specificity mitogen-activated protein kinase kinase 1 (Homo sapiens) (UniProt Q02750). The experiment can be described thus: Inhibition of wild-type MEK1 (unknown origin) at 10 uM using inactive ERK2 as substrate pretreated for 20 mins followed by substrate addition and measured after 30 mins in presence of [gamma32P]ATP by autoradiography.
The species entered for a further experiment is Homo sapiens. The experiment can be described thus: Inhibition of ERK (unknown origin).
Experiment [5] concerns COLO 205. The experiment is described as follows: Down regulation of total ERK level in human COLO205 cells harboring B-Raf V600E mutant at 1 to 10 uM measured after 18 hrs by Western blot analysis. In kind it is functional, cell-based. Summed up: (§2)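 Colo205 cells grown at 37 °C, 5% CO2 in RPMI-1640 with 10% FBS and 2 mM L-glutamine. Compounds added in DMSO (final 0.1% v/v), vehicle-only controls. Cells washed twice in ice-cold PBS, lysed in RIPA buffer (pH 8.0, with protease and phosphatase inhibitors). Lysates clarified, equalized for protein, then immunoblotted for B-Raf, C-Raf, ERK2, MEK1, pS217/221-MEK and pT202/Y204-ERK.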
(In general: In western blotting, separated proteins are transferred to a membrane and probed.)

Experiment [6] concerns the target T1, Dual specificity mitogen-activated protein kinase kinase; MEK1/2 (Homo sapiens) (UniProt P36507+Q02750). The experiment is described as follows: Increase in MEK phosphorylation in human COLO205 cells harboring B-Raf V600E mutant at 1 uM after 18 hrs by Western blot analysis. In kind it is cell-based. Summed up:
as §2

The test system of experiment [7] is Serine/threonine-protein kinase B-raf (Homo sapiens), P15056 [V600E]. The experiment can be described thus: Increase in ERK phosphorylation in human COLO205 cells harboring B-Raf V600E mutant at 1 uM after 18 hrs by Western blot analysis. It counts as cell-based. The procedure, abridged: as §2
Sequence of Serine/threonine-protein kinase B-raf (Homo sapiens), P15056 [V600E] (P15056 whole entry V600E): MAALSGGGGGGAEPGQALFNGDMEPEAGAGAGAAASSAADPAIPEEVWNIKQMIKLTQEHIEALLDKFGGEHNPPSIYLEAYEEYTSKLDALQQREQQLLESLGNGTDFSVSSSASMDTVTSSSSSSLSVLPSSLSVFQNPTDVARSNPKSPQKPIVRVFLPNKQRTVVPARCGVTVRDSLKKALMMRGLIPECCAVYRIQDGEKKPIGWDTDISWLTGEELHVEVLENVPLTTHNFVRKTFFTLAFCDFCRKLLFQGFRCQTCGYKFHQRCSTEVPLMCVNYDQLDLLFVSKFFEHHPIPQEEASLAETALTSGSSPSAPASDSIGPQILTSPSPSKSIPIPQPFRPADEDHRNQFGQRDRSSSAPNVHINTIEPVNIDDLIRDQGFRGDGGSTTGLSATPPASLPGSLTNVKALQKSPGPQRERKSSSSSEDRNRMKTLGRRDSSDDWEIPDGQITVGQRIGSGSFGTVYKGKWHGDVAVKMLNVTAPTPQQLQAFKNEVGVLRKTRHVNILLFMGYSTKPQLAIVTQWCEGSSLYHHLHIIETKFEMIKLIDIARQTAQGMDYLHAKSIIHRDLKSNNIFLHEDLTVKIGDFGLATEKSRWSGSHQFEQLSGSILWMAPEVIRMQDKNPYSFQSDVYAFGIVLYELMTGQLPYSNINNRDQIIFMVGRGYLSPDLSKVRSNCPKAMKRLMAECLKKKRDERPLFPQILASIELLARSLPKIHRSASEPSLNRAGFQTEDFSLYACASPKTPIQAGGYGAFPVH
Experiment [8] relates to COLO 205. The experiment can be described thus: Effect on total B-Raf level in human COLO205 cells harboring B-Raf V600E mutant at 1 to 10measured after 18 hrs by Western blot analysis. In kind it is functional, cell-based. The procedure, abridged: as §2
Experiment [9] has as its system COLO 205. The experiment is described as follows: Effect on total C-Raf level in human COLO205 cells harboring B-Raf V600E mutant at 1 to 10measured after 18 hrs by Western blot analysis. It counts as functional, cell-based. Summed up:
as §2

For experiment [10], the system named is COLO 205. The experiment is described as follows: Effect on total MEK level in human COLO205 cells harboring B-Raf V600E mutant at 1 to 10measured after 18 hrs by Western blot analysis. In kind it is functional, cell-based. The procedure, abridged:
as §2

Experiment [11] has as its system COLO 205. The experiment can be described thus: Effect on total ERK level in human COLO205 cells harboring B-Raf V600E mutant at 1 to 10measured after 18 hrs by Western blot analysis. In kind it is functional, cell-based. The procedure, abridged:
as §2

For experiment [12], the target named is T1, Dual specificity mitogen-activated protein kinase kinase; MEK1/2 (Homo sapiens). The experiment is described as follows: Inhibition of MEK phosphorylation in human COLO205 cells harboring B-Raf V600E mutant at 1 to 10 uM after 18 hrs by Western blot analysis. It counts as cell-based. The procedure, abridged: as §2

Calls of active or inactive are those of the source. No cut-off for these calls is given here.

Sequence of Dual specificity mitogen-activated protein kinase kinase 1 (Homo sapiens) (Q02750 whole entry): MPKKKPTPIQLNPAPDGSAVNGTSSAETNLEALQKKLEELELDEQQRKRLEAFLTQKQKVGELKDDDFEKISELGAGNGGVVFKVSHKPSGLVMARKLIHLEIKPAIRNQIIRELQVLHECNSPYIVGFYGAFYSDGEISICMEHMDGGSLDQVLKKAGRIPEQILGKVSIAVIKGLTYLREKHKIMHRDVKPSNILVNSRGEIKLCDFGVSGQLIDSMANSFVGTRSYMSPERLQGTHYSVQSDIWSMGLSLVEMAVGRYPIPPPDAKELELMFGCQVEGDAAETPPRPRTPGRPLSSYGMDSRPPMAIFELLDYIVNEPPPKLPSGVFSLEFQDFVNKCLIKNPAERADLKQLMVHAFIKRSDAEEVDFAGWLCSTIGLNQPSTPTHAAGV
Sequence of Serine/threonine-protein kinase B-raf (Homo sapiens) (P15056 whole entry): as the sequence (P15056 whole entry V600E) above, with E600V counted along it
T1 sequence (P36507 whole entry, looked up): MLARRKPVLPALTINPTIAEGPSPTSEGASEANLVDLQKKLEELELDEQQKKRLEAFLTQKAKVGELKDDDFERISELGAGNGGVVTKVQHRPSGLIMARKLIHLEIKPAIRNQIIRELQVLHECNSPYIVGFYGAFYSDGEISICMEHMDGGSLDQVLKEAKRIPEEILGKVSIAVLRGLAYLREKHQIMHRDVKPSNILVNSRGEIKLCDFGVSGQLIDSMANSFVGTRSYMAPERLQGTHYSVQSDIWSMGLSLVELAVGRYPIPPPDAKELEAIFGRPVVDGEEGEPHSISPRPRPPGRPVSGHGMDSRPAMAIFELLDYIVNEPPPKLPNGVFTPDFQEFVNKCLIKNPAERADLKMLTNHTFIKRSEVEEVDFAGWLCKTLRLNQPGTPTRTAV
T1 sequence (Q02750 whole entry, looked up): as the sequence (Q02750 whole entry) above

`N=C1C2=C(NCCS2)C(=O)c2[nH]cc(CO)c21`: the “growth inhibition (GI)” value with COLO 205 [1], in the experiment on Malme-3M, in the experiment on SK-MEL-5 and in the experiment with MDA-MB-435 was “Active” each time. For the same molecule, the inhibition entry (in [2]; in [3]; in [4]; in the experiment filed under Homo sapiens) was “inactive” throughout. For the same molecule, in the experiment on COLO 205 [5], the outcome was inactive. In addition, the result in experiment [6] and in experiment [7] was Active.

In the case of `CSC1=C(N)C(=O)c2[nH]cc(CO)c2C1=N`, the “growth inhibition (GI)” value in the experiment on COLO 205 [1], in the experiment on Malme-3M, with SK-MEL-5 and in the experiment with MDA-MB-435 was “Active” throughout. Moreover, the inhibition entry (in experiment [2]; in [3]; in experiment [4]; in the experiment listed under Homo sapiens) was “inactive” throughout. In the experiment on COLO 205 [5], the outcome was inactive.

Take `N=C1C2=C(NCC[S+]2[O-])C(=O)c2[nH]cc(CO)c21` (stereo unspecified): the inhibition entry (in experiment [2]; in [3]; in [4]; in the experiment filed under Homo sapiens) was “inactive” throughout. For the same molecule, the result with COLO 205 [5] was inactive. The result in [6] was Active.

Turning to `CN(C)CCOc1ccc(-c2nc(-c3ccc4c(c3)CC/C4=N/O)c(-c3ccncc3)[nH]2)cc1`, the outcome in the experiment with COLO 205 [8], with COLO 205 [9], in the experiment on COLO 205 [10] and with COLO 205 [11] was inactive. Further, the inhibition entry in experiment [12] is “Active”.
